According to ChEMBL document CHEMBL4813946, “Discovery of novel 4-azaaryl-N-phenylpyrimidin-2-amine derivatives as potent and selective FLT3 inhibitors for acute myeloid leukaemia with FLT3 mutations” (Eur J Med Chem, 2021):

Key:
[1] = biological target: T1, Receptor-type tyrosine-protein kinase FLT3 (Homo sapiens, UniProt P36888); assay: Inhibition of wild type FLT3 (unknown origin) using Glu/Tyr peptide substrate incubated for 120 mins measured after 40 mins incubation under dark by ADP-glo based luminescence assay
T1 sequence (P36888 whole entry): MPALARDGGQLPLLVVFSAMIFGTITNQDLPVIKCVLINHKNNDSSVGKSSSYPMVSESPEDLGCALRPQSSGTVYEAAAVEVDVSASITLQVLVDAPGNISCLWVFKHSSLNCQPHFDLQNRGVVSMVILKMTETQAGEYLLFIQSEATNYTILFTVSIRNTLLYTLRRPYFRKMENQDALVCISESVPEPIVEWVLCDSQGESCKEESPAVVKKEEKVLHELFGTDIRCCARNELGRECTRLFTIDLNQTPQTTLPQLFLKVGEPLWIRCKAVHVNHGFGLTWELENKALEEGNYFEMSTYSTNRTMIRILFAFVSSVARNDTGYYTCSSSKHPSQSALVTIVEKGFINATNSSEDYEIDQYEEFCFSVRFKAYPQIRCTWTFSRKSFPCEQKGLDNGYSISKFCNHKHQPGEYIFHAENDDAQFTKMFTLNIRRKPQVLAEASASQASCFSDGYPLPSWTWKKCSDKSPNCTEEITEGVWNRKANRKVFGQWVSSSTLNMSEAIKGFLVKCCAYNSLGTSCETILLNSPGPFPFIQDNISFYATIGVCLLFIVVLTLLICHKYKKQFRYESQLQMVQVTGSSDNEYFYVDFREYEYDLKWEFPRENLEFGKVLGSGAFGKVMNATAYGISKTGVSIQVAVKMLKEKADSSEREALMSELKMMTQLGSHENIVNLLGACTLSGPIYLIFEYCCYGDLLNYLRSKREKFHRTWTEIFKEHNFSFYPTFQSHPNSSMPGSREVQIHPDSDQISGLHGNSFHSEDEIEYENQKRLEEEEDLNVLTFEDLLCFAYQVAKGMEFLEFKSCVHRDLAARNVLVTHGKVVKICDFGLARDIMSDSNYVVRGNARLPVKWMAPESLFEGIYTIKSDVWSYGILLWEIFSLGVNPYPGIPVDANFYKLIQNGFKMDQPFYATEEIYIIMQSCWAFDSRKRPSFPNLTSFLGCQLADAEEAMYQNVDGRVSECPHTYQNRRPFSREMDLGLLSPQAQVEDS
Outline: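 In-house ADP-Glo assay with poly(Glu,Tyr) 4:1 substrate in 40 mM Tris pH 7.5, 20 mM MgCl2, 50 µM DTT, 0.1 mg/mL BSA. Kinase at 20 nM. ADP-Glo reagent 40 min in the dark, detection reagent 30–40 min, then luminescence. Ki was derived from IC50 by Cheng-Prusoff.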

[2] = biological target: Cyclin-dependent kinase 1/cyclin B1 (Homo sapiens, UniProt P06493); assay: Inhibition of CDK1/cyclin B (unknown origin) using histone 1 protein substrate incubated for 120 mins measured after 40 mins incubation under dark by ADP-glo based luminescence assay; assay type: protein-complex assay
Outline: (§1)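 In-house ADP-Glo assay with 2 mM DMSO stocks. Kinases were CDK1/cyclin B at 1 nM, CDK2/cyclin E1 at 10 nM and CDK7/cyclin H/MAT1 at 40 nM. Substrate was histone 1 for CDK1 and CDK2, and a RNA pol II CTD peptide for CDK7. Compound at 8–10 concentrations, 1:3 serial, final DMSO 0.5%. Reactions ran 60–120 min at room temperature, then ADP-Glo reagent 40 min in the dark, then detection reagent 40 min, read by luminescence. Ki was derived from IC50 by Cheng-Prusoff.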

[3] = biological target: Cyclin-dependent kinase 2/cyclin E1 (Homo sapiens, UniProt P24941); assay: Inhibition of CDK2/cyclin E (unknown origin) using histone 1 protein substrate incubated for 120 mins measured after 40 mins incubation under dark by ADP-glo based luminescence assay; assay type: protein-complex assay; outline: as §1
CDK7/Cyclin H/MNAT1 = CDK7/Cyclin H/MNAT1 (Homo sapiens, UniProt P50613); assay: Inhibition of CDK7/cyclin H/MAT1 (unknown origin) using HYSPTSPSYSPTSPSYSPTSPSKKKK-O substrate incubated for 120 mins measured after 40 mins incubation under dark by ADP-glo based luminescence assay; assay type: protein-complex assay; outline: as §1
MV4-11 = assay: Antiproliferative activity against human MV4-11 cells incubated for 72 hrs by resazurin assay; assay type: functional
Outline: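 Cells seeded and pre-incubated 24 h at 37 °C, 5% CO2, then given a five-fold dilution series of compound (from 10 mM DMSO stock) in medium, in triplicate. Resazurin added after 72 h exposure, 4 h in dark at 37 °C. Fluorescence read at 570/585 nm, normalised to DMSO vehicle. GI50 by non-linear regression; mean ± SD of at least two replicates.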

[4] = biological target: Receptor-type tyrosine-protein kinase FLT3 (Homo sapiens, UniProt P36888, ITD); assay: Inhibition of FLT3 ITD mutant (unknown origin) using Glu/Tyr peptide substrate incubated for 80 mins measured after 40 mins incubation under dark by ADP-glo based luminescence assay

Sequence of CDK7/Cyclin H/MNAT1 (P51946 whole entry): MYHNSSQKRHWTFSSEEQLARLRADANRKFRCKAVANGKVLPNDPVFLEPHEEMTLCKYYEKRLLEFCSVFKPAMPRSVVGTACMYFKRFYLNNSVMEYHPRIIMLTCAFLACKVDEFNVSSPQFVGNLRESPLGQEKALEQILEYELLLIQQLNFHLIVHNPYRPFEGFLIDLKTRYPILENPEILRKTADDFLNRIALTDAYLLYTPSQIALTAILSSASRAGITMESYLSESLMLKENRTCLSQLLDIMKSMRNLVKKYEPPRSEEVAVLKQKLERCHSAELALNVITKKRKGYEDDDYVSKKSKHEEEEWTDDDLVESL
Sequence of CDK7/Cyclin H/MNAT1 (P50613 whole entry): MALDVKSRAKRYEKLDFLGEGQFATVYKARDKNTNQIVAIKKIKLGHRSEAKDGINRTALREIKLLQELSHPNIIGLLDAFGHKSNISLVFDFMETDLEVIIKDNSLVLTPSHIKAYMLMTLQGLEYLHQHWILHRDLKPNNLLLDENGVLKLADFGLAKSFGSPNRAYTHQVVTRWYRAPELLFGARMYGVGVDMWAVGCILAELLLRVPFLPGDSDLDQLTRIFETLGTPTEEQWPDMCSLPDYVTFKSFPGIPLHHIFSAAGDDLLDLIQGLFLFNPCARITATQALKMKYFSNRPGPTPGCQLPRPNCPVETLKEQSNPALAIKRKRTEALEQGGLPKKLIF
Sequence of CDK7/Cyclin H/MNAT1 (P51948 whole entry, further chain): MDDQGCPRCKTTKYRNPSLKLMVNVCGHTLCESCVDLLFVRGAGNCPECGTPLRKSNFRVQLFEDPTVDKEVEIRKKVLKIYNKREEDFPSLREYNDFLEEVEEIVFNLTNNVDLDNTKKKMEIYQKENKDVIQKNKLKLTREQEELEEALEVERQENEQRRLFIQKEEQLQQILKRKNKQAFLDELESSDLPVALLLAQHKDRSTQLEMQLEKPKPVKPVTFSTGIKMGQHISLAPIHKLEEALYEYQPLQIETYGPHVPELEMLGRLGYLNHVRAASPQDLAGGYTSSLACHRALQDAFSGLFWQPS
Sequence of Cyclin-dependent kinase 1/cyclin B1 (P06493 whole entry): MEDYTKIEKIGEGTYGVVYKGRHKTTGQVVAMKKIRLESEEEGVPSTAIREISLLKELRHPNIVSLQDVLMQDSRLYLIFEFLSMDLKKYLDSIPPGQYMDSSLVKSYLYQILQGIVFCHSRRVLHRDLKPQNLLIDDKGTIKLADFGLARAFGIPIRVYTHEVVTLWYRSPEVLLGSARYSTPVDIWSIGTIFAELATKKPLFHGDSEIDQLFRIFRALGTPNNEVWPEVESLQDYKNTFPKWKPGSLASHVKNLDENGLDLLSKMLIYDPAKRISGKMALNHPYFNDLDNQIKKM
Sequence of Cyclin-dependent kinase 1/cyclin B1 (P14635 whole entry, further chain): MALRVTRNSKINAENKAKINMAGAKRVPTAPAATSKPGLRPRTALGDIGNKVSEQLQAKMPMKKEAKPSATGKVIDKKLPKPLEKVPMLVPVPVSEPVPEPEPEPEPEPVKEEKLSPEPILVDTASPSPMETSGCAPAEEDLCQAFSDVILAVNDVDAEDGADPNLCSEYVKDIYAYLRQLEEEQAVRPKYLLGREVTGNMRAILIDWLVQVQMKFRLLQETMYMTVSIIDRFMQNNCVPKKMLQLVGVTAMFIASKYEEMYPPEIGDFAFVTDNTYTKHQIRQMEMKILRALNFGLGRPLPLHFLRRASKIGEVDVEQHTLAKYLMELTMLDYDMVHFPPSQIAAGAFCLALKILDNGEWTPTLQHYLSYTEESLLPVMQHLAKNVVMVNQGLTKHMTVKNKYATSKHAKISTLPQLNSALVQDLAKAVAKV

Row | SMILES | Ki [1] | Ki [2] | Ki [3] | Ki (CDK7/Cyclin H/MNAT1) | GI50 (MV4-11) | Ki [4]
1 | CC(=O)N1CCCN(c2cccc(Nc3nccc(-c4c[nH]c5ncccc45)n3)c2)CC1 | 0.4 nM | 51 nM | 31 nM | 29 nM | 20 nM | 0.1 nM
2 | CC(=O)N1CCN(c2ccc(Nc3ncc(C#N)c(-c4cn(C)c5ccccc45)n3)cc2)CC1 | 37 nM | 1580 nM | 1120 nM | 1620 nM | 30 nM | 7 nM
3 | CC(=O)N1CCN(c2ccc(Nc3nccc(-c4c[nH]c5cccnc45)n3)cc2)CC1 | 32 nM | > 5000 nM | > 5000 nM | > 5000 nM | 420 nM | 4 nM
4 | CN1CCN(c2cccc(Nc3nccc(-c4c[nH]c5cccnc45)n3)c2)CC1 | 217 nM | > 5000 nM | > 5000 nM | > 5000 nM | 405 nM | 20 nM
5 | CC(=O)N1CCN(c2ccc(Nc3nccc(-c4cn(S(=O)(=O)c5ccc(C)cc5)c5ccccc45)n3)cc2)CC1 | > 5000 nM | > 5000 nM | > 5000 nM | > 5000 nM | 1560 nM | 128 nM
6 | CN1CCN(c2cccc(Nc3nccc(-c4cn(C)c5ncccc45)n3)c2)CC1 | 40 nM | > 5000 nM | 970 nM | > 5000 nM | 24 nM | 13 nM
7 | CC(=O)N1CCN(c2ccc(Nc3nccc(-c4c[nH]c5ncccc45)n3)cc2)CC1 | 0.8 nM | 91 nM | 49 nM | > 5000 nM | < 1 nM | 0.1 nM
8 | CC(=O)N1CCCN(c2cccc(Nc3nccc(-c4c[nH]c5cccnc45)n3)c2)CC1 | 150 nM | > 5000 nM | > 5000 nM | > 5000 nM | 688 nM | 107 nM
9 | CC(=O)N1CCN(c2ccc(Nc3nccc(-c4n[nH]c5ccccc45)n3)cc2)CC1 | > 5000 nM | > 5000 nM | > 5000 nM | > 5000 nM | 346 nM | 207 nM
10 | CN1CCN(c2cccc(Nc3nccc(-c4c[nH]c5ncccc45)n3)c2)CC1 | 4 nM | 531 nM | 84 nM | 142 nM | 5 nM | 2 nM
